Experimental data: ChEMBL document CHEMBL2385012, “Caesalpins A-H, bioactive cassane-type diterpenes from the seeds of Caesalpinia minax” (J Nat Prod, 2013)
pIC50: −log10 of the molar value.

Columns and labels:
Format in all cases: functional, cell-based
[1] = test system: HepG2; experiment: Cytotoxicity against human HepG2 cells assessed as growth inhibition after 48 hrs by MTT assay; settings: HepG2, 48 h
In short: (§1)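 Cells grown in DMEM with 10% FBS and seeded at 6 × 10^4 cells/mL. Five concentrations per compound added from DMSO, each tested in triplicate. Incubated 48 h at 37 °C under 5% CO2. MTT (4 mg/mL) added, then 4 h further incubation. Medium removed, formazan dissolved in DMSO, absorbance read at 570 nm. IC50 reported as mean ± SD of triplicate experiments. Doxorubicin served as positive control.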

[2] = test system: AGS; experiment: Cytotoxicity against human AGS cells assessed as growth inhibition after 48 hrs by MTT assay; in short: as §1
[3] = test system: MCF7; experiment: Cytotoxicity against human MCF7 cells assessed as growth inhibition after 48 hrs by MTT assay; settings: MCF7, 48 h; in short: as §1
[4] = test system: A549; experiment: Cytotoxicity against human A549 cells assessed as growth inhibition after 48 hrs by MTT assay; settings: A549, 48 h; in short: as §1
[5] = test system: K562; experiment: Cytotoxicity against human K562 cells assessed as growth inhibition

Row | Structure (SMILES) | pIC50 [1] | pIC50 [2] | pIC50 [3] | pIC50 [4] | pIC50 [5]
1 | COC(=O)CC1=C(C)C2=C[C@H](OC(C)=O)[C@@]3(O)C(C)(C)CC[C@H](OC(C)=O)[C@]3(C)[C@H]2CC1=O | 5.33 | < 4.30 | 5.68 | 4.84 | 
2 | COC(=O)CC1=C(C)[C@@H]2[C@@H](OC(C)=O)[C@H](OC(C)=O)[C@@]3(O)C(C)(C)CC[C@H](OC(C)=O)[C@]3(C)[C@H]2CC1=O | 4.73 | 4.32 | 5.10 | 4.60 | 
3 | COC(CC1=C(C)[C@@H]2[C@@H](OC(C)=O)[C@H](OC(C)=O)[C@@]3(O)C(C)(C)CC[C@H](OC(C)=O)[C@]3(C)[C@H]2CC1=O)OC | 4.97 | 4.34 | 4.81 | 4.50 | 
4 | CC(=O)O[C@H]1CCC(C)(C)C2=CC(=O)c3c(cc4occc4c3C)[C@]21C | < 4.30 | 5.19 | < 4.30 | 4.61 | 
5 | CC(=O)O[C@H]1CCC(C)(C)[C@]2(O)[C@@H](OC(C)=O)[C@H](O)c3c(cc4occc4c3C)[C@@]12C | < 4.30 | < 4.30 | < 4.30 | < 4.30 | 
6 | CO[C@@]12C[C@H]3[C@@H](CC[C@@]4(O)C(C)(C)C[C@H](OC(C)=O)[C@H](OC(C)=O)[C@]34C)[C@@H](C)C1=CC(=O)O2 | < 4.30 | < 4.30 | 4.34 | < 4.30 | 
7 | C=C1C2=CC(=O)O[C@]2(OC)C[C@H]2[C@H]1[C@@H](O)C[C@@]1(O)C(C)(C)CC[C@H](OC(C)=O)[C@]21C | 4.46 | < 4.30 | < 4.30 | < 4.30 | 
8 | C=C1C2=CC(=O)O[C@]2(OC)C[C@H]2[C@H]1[C@@H](O)[C@H](OC(C)=O)[C@@]1(O)C(C)(C)CC[C@H](OC(C)=O)[C@]21C | 4.41 | < 4.30 | < 4.30 | < 4.30 | 
9 | CO[C@@]12C[C@H]3[C@@H](C[C@H](OC(C)=O)[C@@]4(O)C(C)(C)C[C@H](OC(C)=O)[C@H](OC(C)=O)[C@]34C)[C@](C)(O)C1=CC(=O)O2 | 4.33 | 4.54 | < 4.30 | < 4.30 | 
10 | CC(=O)OC1CC(C)(C)[C@]2(O)C[C@H](O)[C@H]3[C@@H](C)C4=CC(=O)O[C@]4(O)C[C@@H]3[C@@]2(C)[C@H]1OC(C)=O (stereo partly drawn) | < 4.30 | < 4.30 | 4.44 | 4.50 | 
11 | CC(=O)O[C@@H]1[C@@H]2[C@H](C=C3OC(=O)C=C3[C@@]2(C)O)[C@@]2(C)[C@@H](OC(C)=O)CCC(C)(C)[C@]2(O)[C@H]1OC(C)=O | < 4.30 | < 4.30 | 4.39 | < 4.30 | 
12 | CC(=O)O[C@H]1CC(C)(C)[C@]2(O)CC[C@H]3[C@@H](C)C4=CC(=O)OC4=C[C@@H]3[C@@]2(C)[C@H]1OC(C)=O | < 4.30 | < 4.30 | < 4.30 | < 4.30 | 
13 | COc1cccc2c1C(=O)c1c(O)c3c(c(O)c1C2=O)C[C@@](O)(C(=O)CO)C[C@@H]3O[C@H]1C[C@H](N)[C@H](O)[C@H](C)O1 [DOXORUBICIN] | 6.23 | 5.92 | 6.03 | 6.13 | 
14 | C#C[C@@]12O[C@]1(C=O)[C@]1(C)CC[C@H]3C(C)(C)CCC[C@]3(C)[C@H]1CC2=O [ESCOBARINE A] |  |  |  |  | 5.60
